According to ChEMBL document CHEMBL1127464, “Inhibitors of HIV-1 proteinase containing 2-heterosubstituted 4-amino-3-hydroxy-5-phenylpentanoic acid: synthesis, enzyme inhibition, and antiviral activity” (J Med Chem, 1994):

Tests used:
[1] = biological target: T1, Cathepsin D (Homo sapiens, UniProt P07339); assay: (§1) Selectivity for their inhibitory potency against human cathepsin D.
[2] = system: MT4; assay: Antiviral activity by analysis of p24 antigen concentration for HIV-1 strain IIIB in de novo infected MT-4 cells; assay type: functional, cell-based; settings: Homo sapiens
[3] = system: MT4; assay: Antiviral activity by analysis of p26 antigen concentration for HIV-2 strain EHO, replication in MT-4 cells; assay type: functional, cell-based; settings: Homo sapiens
[4] = system: Human immunodeficiency virus 1; assay: Antiviral activity by observing cytopathic effect induced by HIV-1 strain IIIB in de novo infected MT-4 cells; assay type: functional, organism-based; settings: Human immunodeficiency virus 1, MT4
[5] = biological target: Pepsin A (Sus scrofa, UniProt P00791); assay: Selectivity for their inhibitory potency against porcine pepsin
Sequence of Pepsin A (P00791 whole entry): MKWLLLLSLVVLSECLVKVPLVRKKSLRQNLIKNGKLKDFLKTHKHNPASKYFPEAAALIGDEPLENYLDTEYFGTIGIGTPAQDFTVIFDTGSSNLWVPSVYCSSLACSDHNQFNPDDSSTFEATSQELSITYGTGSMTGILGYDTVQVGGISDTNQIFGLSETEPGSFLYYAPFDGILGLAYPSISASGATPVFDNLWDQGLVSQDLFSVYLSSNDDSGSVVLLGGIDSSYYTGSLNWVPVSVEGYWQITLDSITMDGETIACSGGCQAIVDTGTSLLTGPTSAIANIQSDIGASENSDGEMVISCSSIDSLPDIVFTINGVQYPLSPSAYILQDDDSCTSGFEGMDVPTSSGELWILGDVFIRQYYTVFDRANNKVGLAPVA
How it was run: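 Porcine pepsin assayed in 0.1 M glycine–HCl, pH 2.0, with 0.5% hemoglobin substrate and [14C]methylhemoglobin tracer.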

[6] = biological target: T2, Renin (Homo sapiens, UniProt P00797); assay: Selectivity for their inhibitory potency against human renin
T2 sequence (P00797 whole entry): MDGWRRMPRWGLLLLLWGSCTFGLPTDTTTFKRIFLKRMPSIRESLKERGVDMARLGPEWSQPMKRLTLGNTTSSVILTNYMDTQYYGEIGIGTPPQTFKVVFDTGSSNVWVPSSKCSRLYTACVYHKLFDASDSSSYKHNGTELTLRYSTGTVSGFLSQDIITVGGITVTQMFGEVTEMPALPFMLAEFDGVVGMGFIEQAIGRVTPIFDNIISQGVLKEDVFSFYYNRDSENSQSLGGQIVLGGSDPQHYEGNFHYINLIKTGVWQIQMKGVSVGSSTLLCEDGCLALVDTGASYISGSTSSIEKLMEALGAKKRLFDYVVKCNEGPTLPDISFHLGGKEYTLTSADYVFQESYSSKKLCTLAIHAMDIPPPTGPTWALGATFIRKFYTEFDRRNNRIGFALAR

[7] = biological target: Human immunodeficiency virus type 1 protease (Human immunodeficiency virus 1, UniProt Q72874); assay: Inhibitory constant against HIV-1 protease
How it was run: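 HIV-1 proteinase expressed in E. coli JM 105 and purified to homogeneity. Initial rates were taken from the absorbance decrease at 298 nm. IC50 came from a fit of the initial velocities. Ki was derived from IC50 accounting for enzyme, substrate and Km. Mean of two determinations.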

[8] = biological target: T1, Cathepsin D; assay: as §1; assay type: functional

T1 sequence (P07339 65-162 limits assumed): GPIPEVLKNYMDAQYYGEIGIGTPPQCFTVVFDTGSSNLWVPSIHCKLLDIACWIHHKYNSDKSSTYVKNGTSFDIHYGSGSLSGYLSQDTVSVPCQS
T1 sequence (P07339 169-412 limits assumed): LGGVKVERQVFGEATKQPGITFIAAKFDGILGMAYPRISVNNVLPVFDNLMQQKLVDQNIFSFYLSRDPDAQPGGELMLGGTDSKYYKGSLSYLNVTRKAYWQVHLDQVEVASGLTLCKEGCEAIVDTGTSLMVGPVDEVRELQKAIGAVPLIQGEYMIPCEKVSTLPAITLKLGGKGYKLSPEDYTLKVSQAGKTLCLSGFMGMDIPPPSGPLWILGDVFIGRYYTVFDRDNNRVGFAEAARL

Compound	IC50 [1] [µM]	IC50 [2] [µM]	IC50 [3] [µM]	IC50 [4] [µM]	IC50 [5] [µM]	IC50 [6] [µM]	Ki [7] [µM]	IC50 [8] [µM]
COc1ccc(CN[C@@H](C(=O)N[C@H](C(=O)NCc2nc3ccccc3[nH]2)C(C)C)[C@H](O)[C@H](Cc2ccccc2)NC(=O)[C@@H](NC(=O)C(C)Oc2ccccc2)C(C)(C)C)cc1 (stereo not given in full)	2	0.0079	0.47	0.038	> 10	> 10	0.006	
CC(C)[C@H](NC(=O)[C@H](NCc1ccc(Cl)cc1)[C@H](O)[C@H](Cc1ccccc1)NC(=O)[C@@H](NC(=O)OCc1ccccc1)C(C)(C)C)C(=O)NCc1nc2ccccc2[nH]1	1.8	0.0113	0.24	0.034	> 10	> 10	0.0075	
CC(C)[C@H](NC(=O)OCc1ccccc1)C(=O)N[C@@H](Cc1ccccc1)[C@@H](O)[C@@H](NCc1ccccc1)C(=O)N[C@H](C(=O)NCc1ccccc1)C(C)C		0.315	> 3	0.58	> 10	> 10	0.0061	0.035
COc1ccc(CN[C@@H](C(=O)N[C@H](C(=O)NCc2nc3ccccc3[nH]2)C(C)C)[C@H](O)[C@H](Cc2ccccc2)NC(=O)[C@@H](NC(=O)CCc2ccc(O)cc2)C(C)(C)C)cc1	> 10	0.021		0.096	> 10	> 10	0.013	
COc1ccc(CN[C@@H](C(=O)N[C@H](C(=O)NCc2nc3ccccc3[nH]2)C(C)C)[C@H](O)[C@H](Cc2ccccc2)NC(=O)[C@@H](NC(=O)OCc2ccccc2)C(C)C)cc1	0.38	0.0097	0.46	0.025	> 10	> 10	0.0034	
COc1ccc(CN[C@@H](C(=O)N[C@H](C(=O)NCc2nc3ccccc3[nH]2)C(C)C)[C@H](O)[C@H](Cc2ccccc2)NC(=O)[C@@H](NC(=O)OCc2ccccc2)C(C)(C)C)cc1	1	0.0054	0.385	0.014	> 10	> 10	0.0046	
COc1ccc(CN[C@@H](C(=O)N[C@H](C(=O)NCc2ccccc2)C(C)C)[C@H](O)[C@H](Cc2ccccc2)NC(=O)[C@@H](NC(=O)OCc2ccccc2)C(C)C)cc1	0.11	0.132	0.81	0.32	> 10	> 10	0.0074	
CC(C)[C@H](NC(=O)[C@H](NCc1ccccc1)[C@H](O)[C@H](Cc1ccccc1)NC(=O)[C@@H](NC(=O)OCc1ccccc1)C(C)(C)C)C(=O)NCc1ccccc1	0.06	0.093	1.4	0.32	> 10	> 10	0.0092	
